# According to ChEMBL document CHEMBL1158163, “A re-examination of the difluoromethylenesulfonic acid group as a phosphotyrosine mimic for PTP1B inhibition” (Bioorg Med Chem, 2008):
# Starred links: 1 amine or outer side, 2 acyl side, 3 side chain; linkers in the order of their positions; H or OH if unused. Non-standard residues stand in square brackets, D forms with d. Residues, ends and D or L forms follow the SMILES beside them. X1 = O=C([C@@H](Cc1cccc(C(F)(F)S(=O)(=O)O)c1)N[*:1])[*:2]; X3 = O=C([C@@H](Cc1cccc(C(F)(F)P(=O)(O)O)c1)N[*:1])[*:2]; X2 = O=C([C@@H](Cc1cccc(CS(=O)(=O)O)c1)N[*:1])[*:2]
# Molecular target: T1, Tyrosine-protein phosphatase non-receptor type 1 (Homo sapiens, UniProt P18031)
# T1 sequence (P18031 whole entry): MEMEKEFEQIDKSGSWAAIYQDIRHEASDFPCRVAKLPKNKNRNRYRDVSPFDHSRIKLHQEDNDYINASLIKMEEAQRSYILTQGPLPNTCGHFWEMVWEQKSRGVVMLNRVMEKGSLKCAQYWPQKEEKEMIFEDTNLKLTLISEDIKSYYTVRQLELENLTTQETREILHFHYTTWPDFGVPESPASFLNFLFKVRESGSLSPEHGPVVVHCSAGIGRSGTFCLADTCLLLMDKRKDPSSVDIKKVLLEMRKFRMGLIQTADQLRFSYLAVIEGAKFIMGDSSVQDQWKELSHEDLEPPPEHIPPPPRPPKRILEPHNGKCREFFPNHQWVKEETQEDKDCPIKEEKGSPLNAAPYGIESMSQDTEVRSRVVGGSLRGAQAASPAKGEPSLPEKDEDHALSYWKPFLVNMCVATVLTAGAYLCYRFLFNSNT
# Test: Inhibition of human PTP1B expressed in Escherichia coli BL21(DE3) cells
# Procedure, shortened: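 IC50 assay at 25 °C in 50 mM Bis–Tris HCl pH 6.3 with 2% glycerol, 0.1% Triton X-100, 4% DMSO, 4.5 mM DTT, 1.8 mM EDTA (final). DiFMUP substrate at Km (5 µM). Reaction started by adding PTP1B. DiFMU fluorescence (ex 360/em 460 nm) followed for 10 min. Initial rates Vi/Vo fitted semi-log to Vi = Vo/[1+([I]/IC50)^S]+B.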
SMILES,IC50 [µM],Ki [µM]
NS(=O)(=O)c1cc(-c2ccc(CSCc3ccc(C(F)(F)P(=O)(O)O)c(Br)c3)cc2)ccc1Br,0.006,
NS(=O)(=O)c1cc(-c2ccc(CSCc3ccc(C(F)(F)S(=O)(=O)O)c(Br)c3)cc2)ccc1Br,13,10.6
NS(=O)(=O)c1cc(-c2ccc(CSCc3ccc(CS(=O)(=O)O)c(Br)c3)cc2)ccc1Br,19,10.3
NS(=O)(=O)C(F)(F)c1cc(-c2ccc(CSCc3ccc(C(F)(F)P(=O)(O)O)c(Br)c3)cc2)ccc1Br,0.03,0.024
NS(=O)(=O)C(F)(F)c1cc(-c2ccc(CSCc3ccc(C(F)(F)S(=O)(=O)O)c(Br)c3)cc2)ccc1Br,6,3.3
O=P(O)(O)C(F)(F)c1ccc2ccccc2c1,35,
CC(C)C[C@H](NC(=O)[C@@H](Cc1cccc(C(F)(F)S(=O)(=O)O)c1)NC(=O)[C@H](CCC(=O)O)NC(=O)[C@H](CC(=O)O)NC(=O)[C@H](C)NC(=O)[C@@H](N)CC(=O)O)C(N)=O (H-DADE[X1]L-NH2),10,
CC(C)C[C@H](NC(=O)[C@@H](Cc1cccc(CS(=O)(=O)O)c1)NC(=O)[C@H](CCC(=O)O)NC(=O)[C@H](CC(=O)O)NC(=O)[C@H](C)NC(=O)[C@@H](N)CC(=O)O)C(N)=O (H-DADE[X2]L-NH2),44,
CC(C)C[C@H](NC(=O)[C@@H](Cc1cccc(C(F)(F)P(=O)(O)O)c1)NC(=O)[C@H](CCC(=O)O)NC(=O)[C@H](CC(=O)O)NC(=O)[C@H](C)NC(=O)[C@@H](N)CC(=O)O)C(N)=O (H-DADE[X3]L-NH2),,0.024
